Measured values: PubChem BioAssay
Values without a mark were called inactive. The source made the active and inactive calls.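 Rule for the calls: active = viability at or below 30% in both replicate assays; inconclusive = viability at or below 30% in just one of the two assays; inactive = the rest.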

Test: HUVEC growth inhibition – cell-based, human, primary screen (AID 575);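 note: 100% = median of untreated cell wells with 0.1% DMSO on each plate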
Settings: HUVEC proliferation, CellTiter-Glo luminescence, 72 h; at 10 µM; active compounds read low
Method in brief: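 System: primary human umbilical vein endothelial cells; Quantity: 1250 endothelial cells in each well; Buffer or medium: supplemented EBM, 2% fetal bovine serum; Doses: one dose, 10 µM final, 0.1% DMSO; Incubation: 72 h compound incubation; Technique: ATP-based CellTiter-Glo luminescent read; Evaluation: percent of median DMSO-control luminescence; Controls: vehicle and MePR control wells.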

SMILES	viability
c1ccc(OCc2nc3ccccc3[nH]2)cc1	85.4%
CS(=O)(=O)N(CC(=O)NC1CC1)c1cccc(F)c1	86.5%
O=C(NCc1ccco1)C1Cc2ccccc2CN1S(=O)(=O)c1ccccc1F (configuration not stated)	57.5%
Oc1cccc2ccc(Nc3ccccn3)nc12	2.4% (active)
Cc1ccccc1NS(=O)(=O)c1ccc(NC(=O)c2ccco2)cc1	90%
CC(=O)c1c(C)[nH]c(C(=O)NC2=NCCS2)c1C	80.9%
Nc1nc(SCc2ccc(Cl)cc2Cl)n[nH]1	85.8%
O=C(Nc1ccccc1C(=O)N1CCOCC1)c1ccncc1	96.4%
O=C1c2cccnc2C(=O)N1c1cccc(-c2nc3ccccc3o2)c1	111%
CCOc1ccc(N(C)S(=O)(=O)c2ccc3[nH]cc(C(=O)NCC4CCCO4)c(=O)c3c2)cc1 (configuration not stated)	73.7%
Cc1cc(=O)oc2c(CN3CCN(C)CC3)c(O)c(Cl)cc12	101%
Cn1c(=O)c2ccccc2n(Cc2ccccc2F)c1=O	101%
COc1ccc(OC)c(-c2nc3c(C)n[nH]c(=O)c3[nH]2)c1	79.1%
COc1ccc(CN(C(=O)CSc2nnc(-c3ccccc3F)o2)c2ccc(F)cc2)cc1	101%
COc1ccccc1C(=O)Nc1c2c(nn1-c1cccc(C)c1C)CS(=O)(=O)C2	49.2%
Cc1cccc(NC(=O)CCn2ccnc2C)c1	98.8%
O=c1oc(-c2ccco2)nc2ccccc12	92.6%
